Experimental data published in ChEMBL document CHEMBL1148390, “Structural analysis and optimization of NK(1) receptor antagonists through modulation of atropisomer interconversion properties” (J Med Chem, 2004).

What was measured:
[1] = test system: Substance-P receptor (Oryctolagus cuniculus); experiment: In vitro binding affinity towards Tachykinin receptor 1 was determined using rabbit pulmonary artery tissues
[2] = biological target: T1, Substance-K receptor (Oryctolagus cuniculus) (UniProt P79218); experiment: In vitro binding affinity towards Tachykinin receptor 2 using rabbit pulmonary artery tissues
T1 sequence (whole entry): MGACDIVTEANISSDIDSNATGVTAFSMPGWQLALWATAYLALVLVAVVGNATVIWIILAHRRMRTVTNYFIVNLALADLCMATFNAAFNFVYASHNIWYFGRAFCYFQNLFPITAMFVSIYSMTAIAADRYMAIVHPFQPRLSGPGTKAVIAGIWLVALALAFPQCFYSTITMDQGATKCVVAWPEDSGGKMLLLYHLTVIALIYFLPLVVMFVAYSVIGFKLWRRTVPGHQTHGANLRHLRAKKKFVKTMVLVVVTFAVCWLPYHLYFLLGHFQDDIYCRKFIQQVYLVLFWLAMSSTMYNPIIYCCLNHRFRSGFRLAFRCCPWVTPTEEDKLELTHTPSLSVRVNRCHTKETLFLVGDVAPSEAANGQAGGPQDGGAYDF
In short: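 Functional antagonism in isolated rabbit pulmonary artery (n = 2–6), reported as pKB. NK1 tested against agonist ASMSP with antagonist at 1 nM, or at 100 nM where antagonism was not purely competitive; NK2 tested against agonist BANK with antagonist at 1 μM. Where antagonism was not purely competitive, activity was taken as percent inhibition = 100 – maximum relaxation as % of control.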

Substance-K receptor = biological target: T2, Substance-K receptor (Homo sapiens, UniProt P21452); experiment: In vitro binding affinity towards human Tachykinin receptor 2 was determined by using [125I]NKA as a radioligand
T2 sequence (P21452 whole entry): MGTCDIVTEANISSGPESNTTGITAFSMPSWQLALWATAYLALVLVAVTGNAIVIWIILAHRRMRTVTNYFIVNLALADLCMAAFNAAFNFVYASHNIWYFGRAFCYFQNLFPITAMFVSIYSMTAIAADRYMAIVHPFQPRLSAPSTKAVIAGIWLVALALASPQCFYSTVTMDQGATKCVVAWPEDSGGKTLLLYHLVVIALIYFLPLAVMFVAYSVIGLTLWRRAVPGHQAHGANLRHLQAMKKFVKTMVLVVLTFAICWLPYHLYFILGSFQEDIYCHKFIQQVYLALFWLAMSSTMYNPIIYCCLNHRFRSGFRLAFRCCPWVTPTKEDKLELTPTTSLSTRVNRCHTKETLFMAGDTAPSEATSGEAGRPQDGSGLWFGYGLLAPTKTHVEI
In short: (§1)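 Human tachykinin receptors stably expressed in mouse erythroleukemia (MEL) cells; NK3 construct differs from genomic sequence at AA439 (Cys vs Phe). Radioligand displacement: [3H]SP for NK1, [125I]NKA for NK2, [125I]MePheNKB for NK3; n ≥ 2 determinations.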

[3] = Time for maximum plasma concentration was measured in dogs after an oral dose of 10 uM/kg; type: ADME, organism-based, Canis lupus familiaris; settings: dog
In short: (§2)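 Dogs (n = 3) dosed orally at 10–100 μmol/kg as a solution in 75% polyethylene glycol 400 in normal saline; iv bolus comparison at 1–10 μmol/kg. Blood taken via surgically implanted cannula or by venipuncture over 24 h; plasma analysed for unchanged compound by LC–MS.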

Neuromedin-K receptor = biological target: T3, Neuromedin-K receptor (Homo sapiens, UniProt P29371); experiment: In vitro binding affinity towards human Tachykinin receptor 3 was determined by using [125I]MePhe-NKB as a radioligand
T3 sequence (P29371 whole entry): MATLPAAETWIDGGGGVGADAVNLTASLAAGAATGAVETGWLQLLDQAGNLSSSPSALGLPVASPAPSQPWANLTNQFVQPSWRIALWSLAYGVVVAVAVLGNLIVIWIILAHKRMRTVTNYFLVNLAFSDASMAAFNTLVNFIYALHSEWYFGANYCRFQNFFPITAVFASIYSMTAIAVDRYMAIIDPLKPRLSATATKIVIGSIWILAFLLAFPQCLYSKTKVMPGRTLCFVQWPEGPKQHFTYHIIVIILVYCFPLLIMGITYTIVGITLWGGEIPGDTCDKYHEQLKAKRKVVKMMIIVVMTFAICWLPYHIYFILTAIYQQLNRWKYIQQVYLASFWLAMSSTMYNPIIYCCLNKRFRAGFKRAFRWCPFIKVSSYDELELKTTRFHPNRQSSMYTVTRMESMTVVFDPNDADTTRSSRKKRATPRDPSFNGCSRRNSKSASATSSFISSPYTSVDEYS
In short: as §1

[4] = Half-life was measured in dogs after an oral dose of 10 uM/kg; type: ADME, organism-based, Canis lupus familiaris; settings: dog, in vivo
In short: as §2

[5] = Area under plasma concentration time curve was measured in dogs after an oral dose of 10 uM/kg; type: ADME, organism-based, Canis lupus familiaris; settings: dog
In short: as §2

[6] = Bioavailability was measured in dogs after an oral dose of 10 uM/kg; type: ADME, organism-based, Canis lupus familiaris; settings: dog, in vivo, read-out: Bioavailabiility
In short: as §2

Gerbillinae = experiment: Percent inhibitory activity against ASMSP induced foot tapping response in gerbils after oral dose of 5 uM/kg; type: functional
In short: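 Gerbils given antagonist orally at 5 μmol/kg 6 h before central (CNS) administration of ASMSP (100 pmol). Foot-tapping response compared with vehicle-only control animals; result expressed as percent inhibition.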

Substance-P receptor = Substance-P receptor (Homo sapiens, UniProt P25103); experiment: In vitro binding affinity towards human Tachykinin receptor 1 was determined by using [3H]SP as a radioligand
Sequence of Substance-P receptor (P25103 whole entry): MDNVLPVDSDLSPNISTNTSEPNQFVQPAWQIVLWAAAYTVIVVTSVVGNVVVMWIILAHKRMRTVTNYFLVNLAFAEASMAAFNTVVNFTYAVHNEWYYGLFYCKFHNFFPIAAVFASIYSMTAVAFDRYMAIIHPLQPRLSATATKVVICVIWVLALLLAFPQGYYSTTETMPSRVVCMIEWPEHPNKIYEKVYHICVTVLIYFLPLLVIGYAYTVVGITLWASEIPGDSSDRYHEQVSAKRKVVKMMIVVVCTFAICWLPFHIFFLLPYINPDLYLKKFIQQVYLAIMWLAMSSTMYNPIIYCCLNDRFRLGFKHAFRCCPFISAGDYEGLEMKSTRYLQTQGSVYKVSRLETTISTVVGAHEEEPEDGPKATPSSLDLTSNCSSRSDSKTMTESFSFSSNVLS
In short: as §1

[7] = Maximum plasma concentration was measured in dogs after an oral dose of 10 umol/kg; type: ADME, organism-based, Canis lupus familiaris; design: dose 10 umol/kg, route oral; settings: dog
In short: as §2

**Q.** With `CC(C)Cc1c(C#N)cc2ccccc2c1C(=O)N(C)C[C@@H](CCN1CCC(c2ccccc2[S@+](C)[O-])CC1)c1ccc(Cl)c(Cl)c1` as the compound, how does the pKB [1] read?
**A.** The pKB was 7.23.

**Q.** And the pKB [2]?
**A.** The pKB was 6.35.

**Q.** What does the source list for `CCCc1c(C#N)cc2ccccc2c1C(=O)N(C)C[C@@H](CCN1CCC(c2ccccc2[S@+](C)[O-])CC1)c1ccc(Cl)c(Cl)c1`?
**A.** pKB [1]: 7.8; pKB [2]: 6.72

**Q.** Which results are given for `CN(C[C@@H](CCN1CCC(c2ccccc2[S@+](C)[O-])CC1)c1ccc(Cl)c(Cl)c1)C(=O)c1c(-c2ccccc2)c(C#N)cc2ccccc12`?
**A.** pKB [1]: 7.39; pKB [2]: 7.27

**Q.** For `CN(C[C@@H](CCN1CCC(c2ccccc2[S@+](C)[O-])CC1)c1ccc(Cl)c(Cl)c1)C(=O)c1cc(C#N)cc2ccccc12`, which pKB [2] is on record?
**A.** Its pKB is 8.3.

**Q.** With `Cc1c(C#N)cc2ccccc2c1C(=O)N(C)C[C@@H](CCN1CCC(c2ccccc2[S@+](C)[O-])CC1)c1ccc(Cl)c(Cl)c1` as the compound, how does the pKB [1] read?
**A.** The pKB was 9.06.

**Q.** What about the pKB [2] of the same compound?
**A.** The pKB was 7.1.

**Q.** Which results are given for `CCc1c(C#N)cc2ccccc2c1C(=O)N(C)C[C@@H](CCN1CCC(c2ccccc2[S@+](C)[O-])CC1)c1ccc(Cl)c(Cl)c1` (stereo in doubt; 3) [listing 1 of 2 here]?
**A.** Ki (Substance-K receptor): 0.037 µM; Tmax [3]: 4 h; Ki (Neuromedin-K receptor): 0.097 µM; half-life [4]: 5.9 h; AUC [5]: 6130 ng·h/mL; bioavailability [6]: 37.3%; Inhibition (Gerbillinae): 33%; Ki (Substance-P receptor): 0.00124 µM; Cmax [7]: 662 ng/mL

**Q.** With `CCc1c(C#N)cc2ccccc2c1C(=O)N(C)C[C@@H](CCN1CCC(c2ccccc2[S@+](C)[O-])CC1)c1ccc(Cl)c(Cl)c1` (stereo in doubt; 3) [listing 2 of 2 here] as the compound, how does the pKB [2] read?
**A.** The pKB was 7.31.

**Q.** With `CCc1c(C#N)cc2ccccc2c1C(=O)N(C)C[C@@H](CCN1CCC(c2ccccc2[S@+](C)[O-])CC1)c1ccc(Cl)c(Cl)c1` (stereo in doubt; form 1) [listing 1 of 2 here] as the compound, how does the Ki (Substance-K receptor) read?
**A.** Its Ki is 0.023 µM.

**Q.** What about the Inhibition (Gerbillinae) of the same compound?
**A.** The Inhibition was 1.4%.

**Q.** And the Ki (Substance-P receptor)?
**A.** The Ki was 0.00171 µM.

**Q.** Which pKB [2] does the source give for `CCc1c(C#N)cc2ccccc2c1C(=O)N(C)C[C@@H](CCN1CCC(c2ccccc2[S@+](C)[O-])CC1)c1ccc(Cl)c(Cl)c1` (stereo in doubt; form 1) [listing 2 of 2 here] here?
**A.** Its pKB is 7.11.

**Q.** Which Ki (Substance-K receptor) does the source give for `CCc1c(C#N)cc2ccccc2c1C(=O)N(C)C[C@@H](CCN1CCC(c2ccccc2[S@+](C)[O-])CC1)c1ccc(Cl)c(Cl)c1` (stereo in doubt; form 2) [listing 1 of 2 here] here?
**A.** The Ki was 0.033 µM.

**Q.** What about the Inhibition (Gerbillinae) of the same compound?
**A.** The Inhibition was 91%.

**Q.** What about the Ki (Substance-P receptor) of the same compound?
**A.** Its Ki is 0.00694 µM.

**Q.** For `CCc1c(C#N)cc2ccccc2c1C(=O)N(C)C[C@@H](CCN1CCC(c2ccccc2[S@+](C)[O-])CC1)c1ccc(Cl)c(Cl)c1` (stereo in doubt; form 2) [listing 2 of 2 here], which pKB [2] is on record?
**A.** Its pKB is 6.25.

**Q.** Which Ki (Substance-K receptor) does the source give for `CCc1c(C#N)cc2ccccc2c1C(=O)N(C)C[C@@H](CCN1CCC(c2ccccc2[S@+](C)[O-])CC1)c1ccc(Cl)c(Cl)c1` (stereo in doubt; form 3) [listing 1 of 2 here] here?
**A.** The Ki was 0.022 µM.

**Q.** And the Inhibition (Gerbillinae)?
**A.** The Inhibition was 0.3%.

**Q.** What about the Ki (Substance-P receptor) of the same compound?
**A.** Its Ki is 0.00294 µM.

**Q.** Which pKB [2] does the source give for `CCc1c(C#N)cc2ccccc2c1C(=O)N(C)C[C@@H](CCN1CCC(c2ccccc2[S@+](C)[O-])CC1)c1ccc(Cl)c(Cl)c1` (stereo in doubt; form 3) [listing 2 of 2 here] here?
**A.** Its pKB is 6.83.

**Q.** Which Ki (Substance-K receptor) does the source give for `CCc1c(C#N)cc2ccccc2c1C(=O)N(C)C[C@@H](CCN1CCC(c2ccccc2[S@+](C)[O-])CC1)c1ccc(Cl)c(Cl)c1` (stereo in doubt; form 4) here?
**A.** The Ki was 0.035 µM.

**Q.** What about the Inhibition (Gerbillinae) of the same compound?
**A.** Its Inhibition is 13%.

**Q.** What about the Ki (Substance-P receptor) of the same compound?
**A.** Its Ki is 0.0004 µM.
